From ChEMBL document CHEMBL1137507, “Discovery, synthesis, and structure-activity studies of tetrazole based growth hormone secretagogues” (Bioorg Med Chem Lett, 2007) come the findings set out here.

The term Ki denotes a dissociation constant, usually derived from enzyme kinetics or from competition with a known ligand. What is called EC50 is the concentration that produces a half-maximal response. The bioavailability is the share of a dose that reaches the circulation, judged against a reference dose that is usually intravenous. A higher bioavailability goes with good availability. A word on the ED50: it is the midpoint of the dose-response relation.

Each structure is given as a SMILES string. Bounds are passed on as bounds.

Series [1] deals with T1, Growth hormone secretagogue receptor type 1 (Homo sapiens, UniProt Q92847). The experiment in a line: Displacement of [125I]ghrelin from human GHSR1a after 1 hr. Put shortly:
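Membranes (0.5 ug) from RAGE-based GHSR1a-expressing cells incubated 1 h with 0.02 nM [125I]ghrelin in 25 mM Hepes pH 7.2, 10 mM MgCl2, 2 mM EGTA, 0.1% BSA across a 12-point compound dose range; filtration over polyethylenimine-coated GFB plates, scintillation counting; four-parameter logistic fit, Ki via Cheng-Prusoff; typically tested on three separate occasions.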
A general note: In a radioligand displacement assay an active substance lowers the binding of a labelled ligand.

The target of series [2] is T1, Growth hormone secretagogue receptor type 1. The experiment in a line: Agonist activity at human GHS receptor expressed in H4 glioma cells assessed as intracellular calcium concentration by FLIPR assay. It counts as functional, cell-based. On the technique in general: Calcium assays in cells follow changes in intracellular calcium, usually with a dye or a luminescent sensor.

Series [3] is described as follows: Oral bioavailability in dog. It counts as ADME, organism-based, Canis lupus familiaris. Particulars: in vivo.
The target in series [4] is Growth hormone secretagogue receptor type 1 (Rattus norvegicus) (UniProt O08725). The experiment in a line: Agonist activity at GHS receptor in intravenously dosed anesthetized Wistar rat after 15 mins. In kind it is functional, organism-based.
Series [5] is described as follows: Oral bioavailability in rat. It counts as ADME, organism-based. Particulars: in vivo.
The test system of another series is Canis familiaris. The experiment in a line: Effect on GH level in Beagle dog at 10 mg/kg, po. In kind it is functional, Canis lupus familiaris. A digest of the protocol: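 Beagle dogs dosed orally at 10 mg/kg alongside vehicle controls; plasma GH followed to 120 min post-dose, read-out as mean peak GH level in ng/mL.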

Chain of Growth hormone secretagogue receptor type 1 (Rattus norvegicus) (O08725 whole entry): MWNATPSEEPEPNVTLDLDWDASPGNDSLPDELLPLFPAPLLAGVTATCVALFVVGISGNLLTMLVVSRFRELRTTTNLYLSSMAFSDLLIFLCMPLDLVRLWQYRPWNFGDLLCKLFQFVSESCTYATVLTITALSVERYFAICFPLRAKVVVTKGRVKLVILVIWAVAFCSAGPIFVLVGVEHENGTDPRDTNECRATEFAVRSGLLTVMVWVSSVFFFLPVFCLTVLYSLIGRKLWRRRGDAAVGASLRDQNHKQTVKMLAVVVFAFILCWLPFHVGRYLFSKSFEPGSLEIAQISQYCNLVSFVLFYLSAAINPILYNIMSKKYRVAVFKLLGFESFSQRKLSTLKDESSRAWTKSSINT
T1 sequence (Q92847 whole entry): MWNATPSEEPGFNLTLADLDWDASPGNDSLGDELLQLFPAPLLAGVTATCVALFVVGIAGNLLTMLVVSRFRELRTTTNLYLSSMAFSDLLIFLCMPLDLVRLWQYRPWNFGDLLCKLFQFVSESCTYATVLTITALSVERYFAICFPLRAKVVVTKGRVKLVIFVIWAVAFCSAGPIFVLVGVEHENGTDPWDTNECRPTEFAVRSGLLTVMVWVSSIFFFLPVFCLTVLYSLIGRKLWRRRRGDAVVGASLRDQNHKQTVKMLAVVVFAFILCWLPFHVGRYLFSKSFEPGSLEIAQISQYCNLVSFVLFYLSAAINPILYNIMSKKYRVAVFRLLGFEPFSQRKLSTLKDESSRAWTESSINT

In series [1], `CC(C)(N)C(=O)N[C@H](COCc1ccccc1)c1nnnn1CCC(=O)NCCCc1ccccc1` showed a Ki of 820 nM. In series [2], the 50% effective concentration (EC50) was determined as 59 nM.
As for `CC(C)(N)C(=O)N[C@H](COCc1ccccc1)c1nnnn1CCC#N`, the results for the bioavailability in series [3] and in series [5] were 76% and 56%, respectively. The ED50 in series [4] was found to be 0.0085 µmol/kg. In series [1], this compound displayed a Ki of 2940 nM. In series [2], the EC50 is 30 nM. The same compound registered an Activity in the series with Canis familiaris of 30 ng/mL.
The compound `COC(=O)CCn1nnnc1[C@@H](COCc1ccccc1)NC(=O)C(C)(C)N` came in with a Ki in series [1] of 3380 nM. In series [2], the EC50 was determined as 43 nM.
`CCCCNC(=O)CCCn1nnnc1[C@@H](COCc1ccccc1)NC(=O)C(C)(C)N`: the Ki in series [1] stood at 1780 nM. Further, in series [2], the EC50 is 30 nM.
In series [1], `COC(=O)C(c1ccccc1)n1nnc([C@@H](COCc2ccccc2)NC(=O)C(C)(C)N)n1` (some centres not stated) returned a Ki of over 5000 nM. Besides, the EC50 in series [2] came to 3170 nM.
`CC(C)(N)C(=O)N[C@H](COCc1ccccc1)c1nnnn1C/C=C/c1ccccc1` returned an ED50 in series [4] of 0.0264 µmol/kg. The Ki in series [1] was 190 nM. Also, the EC50 in series [2] worked out at 12 nM.
As for `COC(=O)C(c1ccccc1)n1nnnc1[C@@H](COCc1ccccc1)NC(=O)C(C)(C)N` (some centres not stated), in series [1], affinity was put at a Ki of 470 nM. In series [2], the EC50 was 20 nM.
`COC(=O)CCCn1nnnc1[C@@H](COCc1ccccc1)NC(=O)C(C)(C)N` gave an inhibition constant (Ki) in series [1] of 2380 nM. Further, the EC50 in series [2] was 55 nM.
Take `CC(C)(N)C(=O)N[C@H](COCc1ccccc1)c1nnn(Cc2ccccc2)n1`: in series [1], affinity was put at a Ki of 4750 nM. Moreover, the EC50 in series [2] was 1120 nM.
In turn, `CC(C)(N)C(=O)N[C@H](COCc1ccccc1)c1nnnn1CCc1nnn[nH]1` registered a Ki in series [1] of 5000 nM. In addition, in series [2], the EC50 was 347 nM.
On the same counts, the results for `CC(C)(N)C(=O)N[C@H](COCc1ccccc1)c1nnnn1CCCCC#N` are 3120 nM and 35 nM.
On the same counts, the results for `CC(C)(N)C(=O)N[C@H](COCc1ccccc1)c1nnn(CC#N)n1` are over 5000 nM and 1520 nM.
On the same counts, the results for `CN(c1ccccc1CCCn1nnnc1[C@@H](COCc1ccccc1)NC(=O)C(C)(C)N)S(C)(=O)=O` are 1720 nM and 14 nM.
`CC(C)(N)C(=O)N[C@H](COCc1ccccc1)c1nnnn1CCc1ccccc1NS(C)(=O)=O` returned a Ki in series [1] of 2200 nM. In addition, the EC50 in series [2] was 67 nM.
On the same counts, the results for `CC(C)(N)C(=O)N[C@H](COCc1ccccc1)c1nnn(Cc2cccc(NS(C)(=O)=O)c2)n1` are over 5000 nM and 868 nM.
On the same counts, the results for `CC(C)(N)C(=O)N[C@H](COCc1ccccc1)c1nnnn1Cc1ccc(NS(C)(=O)=O)cc1` are over 5000 nM and 259 nM.
On to `CCCCNC(=O)CCn1nnnc1[C@@H](CCc1ccccc1)NC(=O)C(C)(C)N`, for which the inhibition constant (Ki) in series [1] was found to be 1370 nM. The 50% effective concentration (EC50) in series [2] was 49 nM.
`CCCCNC(=O)CCn1nnnc1[C@@H](COCc1ccccc1)NC(=O)C(C)(C)N` showed a Ki in series [1] of 2190 nM. Also, the EC50 in series [2] is 42 nM.
On the same counts, the results for `CC(C)(N)C(=O)N[C@H](COCc1ccccc1)c1nnn(C/C=C/c2ccccc2)n1` are over 5000 nM and 517 nM.
On the same counts, the results for `CN(c1ccccc1CCCn1nnc([C@@H](COCc2ccccc2)NC(=O)C(C)(C)N)n1)S(C)(=O)=O` are 2390 nM and 107 nM.
Consider `CC(C)(N)C(=O)N[C@H](COCc1ccccc1)c1nnn(CCCCC#N)n1`, for which, in series [1], the Ki is over 5000 nM. Moreover, in series [2], the EC50 worked out at 1860 nM.
For `CC(C)(N)C(=O)N[C@H](COCc1ccccc1)c1nnnn1Cc1cccc(NS(C)(=O)=O)c1`, in that order: over 5000 nM and 116 nM.
On the same counts, the results for `CC(C)(N)C(=O)N[C@H](COCc1ccccc1)c1nnn(CCc2ccccc2NS(C)(=O)=O)n1` are 2660 nM and 4110 nM.
On the same counts, the results for `CC(C)(N)C(=O)N[C@H](COCc1ccccc1)c1nnnn1CC1CN(S(C)(=O)=O)c2ccccc21` (some centres not stated) are 1590 nM and 147 nM.
With `CC(C)(N)C(=O)N[C@H](COCc1ccccc1)c1nnn(CCc2cc3ccccc3n2S(C)(=O)=O)n1`, affinity in series [1] was put at a Ki of 1270 nM. In addition, the EC50 in series [2] was determined as 150 nM.
As to `CC(C)(N)C(=O)N[C@H](COCc1ccccc1)c1nnnn1CCC(=O)NCc1ccccc1`, the Ki in series [1] came out at 1070 nM. The half-maximal effective concentration (EC50) in series [2] was 51 nM.
For `CC(C)(N)C(=O)N[C@H](COCc1ccccc1)c1nnnn1CCC(=O)NCCc1ccccc1`, in that order: 780 nM and 27 nM.
For `CC(C)(N)C(=O)N[C@H](COCc1ccccc1)c1nnnn1Cc1ccccc1`, in that order: 1900 nM and 99 nM.
Turning to `CC(C)(N)C(=O)N[C@H](COCc1ccccc1)c1nnn(Cc2ccccc2NS(C)(=O)=O)n1`, in series [1], the Ki is over 5000 nM. Also, the concentration for a half-maximal effect (EC50) in series [2] was 426 nM.
The compound `CC(C)(N)C(=O)N[C@H](COCc1ccccc1)c1nnn(Cc2ccc(NS(C)(=O)=O)cc2)n1` registered a Ki in series [1] of over 5000 nM. The EC50 in series [2] came to 986 nM.
In series [1], `CC(C)(N)C(=O)N[C@H](COCc1ccccc1)c1nnnn1CCCc1ccccc1` displayed an inhibition constant Ki of 200 nM. Besides, the EC50 in series [2] stood at 17 nM.
Turning to `CC(C)(N)C(=O)N[C@H](COCc1ccccc1)c1nnnn1CC#N`, in series [1], the Ki is 4170 nM. In addition, the EC50 in series [2] is 29 nM.
For `CC(C)(N)C(=O)N[C@H](COCc1ccccc1)c1nnnn1CCCCCNC(=O)OCc1ccccc1`, in that order: 320 nM and 10 nM.
For `COC(=O)CCn1nnnc1[C@@H](Cc1c[nH]c2ccccc12)NC(=O)C(C)(C)N`, the Ki in series [1] was over 5000 nM. In series [2], the EC50 came out at 200 nM.
For `CC(C)(N)C(=O)N[C@H](COCc1ccccc1)c1nnnn1CCCCCNS(C)(=O)=O`, in that order: over 5000 nM and 75 nM.
The compound `CC(C)(N)C(=O)N[C@H](COCc1ccccc1)c1nnnn1CCc1cc2ccccc2n1S(C)(=O)=O` displayed an ED50 in series [4] of over 0.0174 µmol/kg. In series [1], this compound displayed a Ki of 970 nM. In addition, the concentration for a half-maximal effect (EC50) in series [2] worked out at 4 nM.
`CC(C)(N)C(=O)N[C@H](COCc1ccccc1)c1nnn(CC2Cc3ccccc3N2S(C)(=O)=O)n1` (some centres not stated) registered a Ki in series [1] of over 5000 nM. Besides, in series [2], the EC50 was determined as 546 nM.
For `CC(C)(N)C(=O)N[C@H](COCc1ccccc1)c1nnnn1Cc1ccccc1NS(C)(=O)=O`, in that order: 4450 nM and 390 nM.
